Experiments:
[1] = Compound E and XR9576 levels in brain tissue; format: in vivo, mouse; settings: LC-MS
Summary of the method: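 Brain hemispheres were homogenised by shaking with a steel ball (5 min, 20 Hz) in 45% methanol/45% acetonitrile/8% water/2% formic acid containing 1 µM internal standard, at 200 mg/ml. Extracts were centrifuged, filtered (0.8 µm) and run on capillary LC-MS (PLRPS column; water/acetonitrile gradient with 0.1% formic acid). Levels were quantified from internal-standard-normalised peak areas against an external curve prepared in control mouse brain extract.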

[2] = test system: P-glycoprotein (Pgp); settings: rodents; ref Bankstahl et al., 2008; cited from earlier work
[3] = test system: mRNA of genes related to APP processing or Aβ clearance; assay: qRT-PCR of APP processing and Aβ clearance genes in brain; format: in vivo, mouse; settings: 2 h after 80 mg/kg i.v.; cortex; n = 6/group; P = 0.08-0.94
Summary of the method: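 3-month-old mice received the Pgp inhibitor (80 mg/kg i.v.) or vehicle (5% dextrose) and were killed 2 h later. Cortical total RNA was reverse transcribed and run by SYBR Green qPCR with dissociation-curve checks. Genes were APP, PSEN1/2, nicastrin, APH-1, BACE1, ADAM10/17, Pgp, LRP1, IDE, NEP, MMP2 and MMP9. Levels were derived by ΔΔCt against mouse GAPDH and compared by t tests corrected for multiple comparisons.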

[4] = test system: LRP1; assay: LRP1 protein levels in brain tissue; format: in vivo, mouse; settings: after XR9576 administration; n = 9/group; P = 0.35
[5] = test system: ISF Aβ40; assay: baseline ISF Aβ40 in hippocampus measured with calibrated Aβ40 MIE; format: in vivo, APP/PS1 mice; settings: 60 min after XR9576 80 mg/kg; n = 8; mean ± SEM; control mice 99.12 ± 19.28 (n = 15); P = 0.008
[6] = test system: ISF Aβ; assay: in vivo microdialysis of ISF Aβ during isoflurane anesthesia; parameters: species or system mouse; settings: first 3 h of isoflurane anesthesia, n = 4, not significant, P = 0.135

C[C@H](NC(=O)Cc1cc(F)cc(F)c1)C(=O)N[C@H]1N=C(c2ccccc2)c2ccccc2N(C)C1=O [Compound E]
Compound E level in brain tissue ([1]; within 5 min after intraperitoneal injection (30 mg/kg)): 395 nM

COc1cc2c(cc1OC)CN(CCc1ccc(NC(=O)c3cc(OC)c(OC)cc3NC(=O)c3cnc4ccccc4c3)cc1)CC2 [XR9576]
time of maximum inhibition of Pgp activity after injection [2]: 30 min
mRNA expression levels in the brain [3]: did not find significant differences
LRP1 protein levels in hippocampus [4]: did not change
absolute baseline concentration of ISF Aβ40 [5]: 283.9 ± 80.38
XR9576 level in brain tissue ([1]; 1 h after injection, mouse brain extract, mean ± SEM): 533.0 ± 68.11 µM

FC(F)OC(Cl)C(F)(F)F (stereo not shown) [isoflurane]
decrease of ISF Aβ levels [6]: 14%
